Hits are enriched below; roughly 3% of the tested compounds scored in any of these assays.
SIRT5 block: SIRT5 desuccinylase inhibitors, primary screen, biochemical, fluorescence imaging, single point, set 5 | Purified SirT5, succinyl-peptide AMC, trypsin-coupled fluorescence | inhibition, % at 15 µM | 330,000 tested, 1.1% active; in the data active = inhibition above about 15%; inconclusive = no clear call, values can overlap the other calls
Target sequence (Q9NXA8 whole entry, looked up): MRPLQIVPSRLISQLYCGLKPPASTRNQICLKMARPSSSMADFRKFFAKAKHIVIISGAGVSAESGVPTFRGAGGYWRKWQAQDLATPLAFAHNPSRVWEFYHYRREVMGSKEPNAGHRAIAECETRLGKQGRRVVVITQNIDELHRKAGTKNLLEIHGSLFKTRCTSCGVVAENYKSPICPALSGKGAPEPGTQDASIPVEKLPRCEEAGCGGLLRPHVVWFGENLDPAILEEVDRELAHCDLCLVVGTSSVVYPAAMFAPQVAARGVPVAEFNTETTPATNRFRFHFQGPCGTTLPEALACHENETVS
Cneo AK release: Cryptococcus neoformans cell lysis inducers, primary screen, AK release luminescence, single concentration. C. neoformans lysis, adenylate kinase release luminescence, 4 h; normalised: neutral wells 0, clomiphene wells 100. lysis activity, % at 15 µM. 360,000 tested, 0.2% active. AID 651654, 2012;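 active = mean lysis activity across replicates of at least 80%, whatever share of replicates individually reach that level; inactive = mean lysis activity below 80%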
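Signal: Adenylate kinase release luminescence | Assay system: Log-phase Cryptococcus neoformans yeast cells | Input: Cells at 5 × 10^6 per mL | Buffer or medium: Fresh YPD growth medium | Compound: Single dose | Schedule: Static 4 h at 37 °C with compound, 1 h detection | Controls: Clomiphene | Read-out: Luminescence rise reflecting yeast cell lysis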
S100A4 inh HTS: inhibitors of S100A4-myosin IIA peptide binding, primary screen, biochemical, fluorescence polarization, TAMRA-MyoIIA peptide. Protein S100-A4 (Homo sapiens), P26447. inhibition, % at 10.7 µM. 360,000 tested, 0.14% active. AID 652163, 2013;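 active = mean inhibition of at least 70% across replicates, with every replicate also reaching that level; inconclusive = mean inhibition reaches 70% but some replicates fall short; inactive = mean inhibition below 70%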
Target sequence (P26447 whole entry, looked up): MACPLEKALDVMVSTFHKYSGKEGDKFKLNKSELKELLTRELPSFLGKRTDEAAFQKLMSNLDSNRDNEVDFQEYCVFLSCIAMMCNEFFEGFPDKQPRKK
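Material: S100A4 monomer (human). Medium: Calcium-containing HEPES buffer, pH 7.2. Probe or stimulus: labelled myosin peptide probe, 5 nM. Compound dosing: one concentration per compound. Timing: polarization read 5 min after assay mix addition, stable 5–60 min. Benchmarks: DMSO as neutral control, TFP as positive control.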
PGC1a acetyl inh: inhibitors of PGC1a acetylation signal, primary screen, cell-based, U2OS, AlphaScreen, inhibitor mode; AlphaScreen anti-acetyl-lysine; with virally co-expressed GCN5 acetyltransferase; inhibition, % at 15.6 µM; 350,000 tested, 0.17% active; AID 651687, 2012;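 active = every replicate shows inhibition of at least 40%; inconclusive = mean inhibition at least 40% but some replicate below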;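 note: 0% = neutral control wells and 100% = positive control wells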
Statin myotox sup: suppressors of statin myotoxicity in C2C12 myotubes, primary screen, cell-based, single point, plate reader | C2C12 myotubes + simvastatin, ATP luminescence, 48 h; scaled: DMSO 0, geranylgeraniol control 100 | rescue of ATP level, % at 7.49 µM | 330,000 tested, 0.78% active;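 active = mean ATP rescue above about 67%, or every replicate alone reaching that limit, limit read from the data, passing the limit was not always enough; inconclusive = no clear call, values can overlap the other calls; inactive = mean under the limit and some replicate under it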;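 note: myotubes were challenged with 10 µM simvastatin during compound exposure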
Ecoli rRNA inh: reduced GFP signal of wild-type E. coli, primary screen, bacterial rRNA inhibitor project, GFP/RFP fluorescence, OD600, single point. E. coli WT GFP vs humanized-ribosome RFP mutants, 24 h; active compounds read low; DMSO median 0, no signal -100. GFP signal change (wild-type ribosome), % (no concentration beside the values). 350,000 tested, 1.6% active;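 active = significant combined selectivity score with lowered wild-type GFP, culture density cut under 30%, mutant RFP and density less affected; inactive = any of these conditions unmet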
The depositor's hits bear a star; ? = inconclusive; . = no result shown.

SMILES	SIRT5 block	Cneo AK release	S100A4 inh HTS	PGC1a acetyl inh	Statin myotox sup	Ecoli rRNA inh
S=C(Nc1cccc(Cl)c1)Nc1ccccc1Oc1ccccc1	.	-2.4	.	5.7	-0.5	.
C[C@H]1CN([C@@H](C)CO)C(=O)c2cccc(NS(=O)(=O)c3ccc(Cl)cc3)c2O[C@H]1CN(C)C(=O)Nc1ccc(F)cc1	2.4	4.0	-10.4	1.4	5.6	-2.3
COc1cccc(C(=O)Nc2ccc(C(F)(F)F)n(C)c2=O)c1	20.3*	-0.4	13.0	-2.1	0.6	0.6
C[C@@H]1CN([C@H](C)CO)C(=O)c2cccc(NC(=O)C3CCCCC3)c2O[C@@H]1CN(C)Cc1ccc(Oc2ccccc2)cc1	4.3	0.0	143.0*	4.6	-43.7	-1.9
COC(=O)C(Cc1csc2ccc(Cl)cc12)NC(=O)c1ccc(Cl)cc1 (stereo not drawn)	-6.5	.	0.0	.	9.9	-16.4*
Cc1noc(C)c1S(=O)(=O)Nc1ccc2c(c1)CC(=O)N([C@H](C)CO)C[C@@H](C)[C@@H](CN(C)S(=O)(=O)c1cccs1)O2	5.9	-3.4	-1.1	-3.1	7.1	2.5
O=C(CC12CC3CC(CC(C3)C1)C2)N1CCOCC1	.	0.6	.	5.5	115.3*	.
CCOC(=O)C1=CCN(S(=O)(=O)c2cccc(Cl)c2)C1c1cccc(Cl)c1 (stereo not drawn)	-4.4	.	1.8	.	.	-11.7
CC(=O)c1cc(C(=O)Nc2ccc3ccccc3c2)c(C)o1	0.0	.	4.4	.	8.1	-4.4
C[C@@H]1CN([C@H](C)CO)S(=O)(=O)c2ccc(C#CC(C)(C)O)cc2O[C@@H]1CN(C)Cc1ccc(-c2ccccc2)cc1	20.4*	8.4	0.6	-13.7	5.2	-3.4
COc1cc(N=Nc2ccc(Br)cc2)cc(C=O)c1O	18.0*	-0.6	-0.1	.	.	28.9
CO[C@H]1CN(C)C(=O)c2cc(NC(=O)c3ccc4c(c3)OCO4)ccc2OC[C@H](C)N(CCC(F)(F)F)C[C@H]1C	.	0.1	15.0	-8.3	-7.9	-6.2
C[N+](C)(C)CCN1CCc2ccccc21	21.7*	.	0.9	.	.	17.8
C[C@@H]1CN([C@@H](C)CO)C(=O)c2cc(NC(=O)C3CC3)ccc2O[C@H]1CN(C)Cc1ccc2c(c1)OCO2	-1.3	100.8*	-3.6	0.9	-27.2	5.1
CO[C@H]1CC[C@H]2CCN(C)C(=O)[C@H](C)N(C)C(=O)c3cccc(C#N)c3OC[C@H]1O2	-1.3	2.2	-7.5	.	-8.8	1.5
C[C@@H]1CN([C@@H](C)CO)C(=O)c2cc(NC(=O)CCCN(C)C)ccc2O[C@@H](C)CCCCO[C@H]1CN(C)CC1CCCCC1	-0.2	-0.3	-14.0	4.6	-54.2	1.9
O=S1(=O)CC(N2CCN(Cc3ccccc3F)CC2)CN1Cc1cn(Cc2ccc(Cl)cc2)nn1 (stereo not drawn)	1.1	.	-3.1	.	.	-18.6*
Cc1cccc(N2CCN(C(=O)c3ccc4ncsc4c3)CC2)c1C	.	-0.1	.	-14.2	-69.3	.
O=C(c1ccc(F)cc1)N1CCOC(c2nc(-c3ccc(F)cc3)no2)C1 (stereo not drawn)	-2.1	0.7	-19.1	-1.0	2.5	-25.0*
O=C(COC(=O)CNC(=O)c1ccc(Br)o1)Nc1ccc2c(c1)OCCO2	.	2.1	.	-2.0	141.2*	.
COc1ccc(N=Nc2cc(C)c(O)c(CN3CCCCC3)c2)cc1	0.7	-8.6	-0.9	15.3	3.6	-27.4*
Cc1nn(-c2ccccc2)c(C)c1NC(=O)COc1ccc2ccccc2c1	-0.1	-1.3	-0.3	-5.6	15.1	-19.6*
Nc1c(Cl)cc(Cl)cc1C(=O)OCC(=O)NC1CC1	.	-0.1	.	35.9	69.7*	.
CCC(C)SCc1nc2ccccc2[nH]1 (stereo not drawn)	.	.	.	-12.0	121.0*	.
C[C@@H]1CN([C@@H](C)CO)C(=O)c2cc(-c3cccc(F)c3)cnc2O[C@@H]1CN(C)Cc1ccccn1	0.9	59.0	4.7	-12.0	-7.0	-2.8
SMILES	SIRT5 block	Cneo AK release	S100A4 inh HTS	PGC1a acetyl inh	Statin myotox sup	Ecoli rRNA inh
CN(C)CCCNC(=O)[C@@H]1[C@@H](CO)[C@@H]2Cn3c(ccc(-c4ccccc4)c3=O)[C@@H]2N1C	-1.2	1.8	9.7	.	-9.4	2.3
CC(C)N(Cc1cnn(C)c1)C(=O)c1ccc(OC2CCN(Cc3ccccn3)CC2)cc1	16.8*	2.7	-1.5	5.7	9.0	11.5
CCCc1cc(C(=O)N2CCCC(C(=O)c3cccc4ccccc34)C2)n(C)n1 (stereo not drawn)	3.1	.	4.2	-43.3	11.1	-9.0
COc1ccc(NC(=O)N(C)C[C@H]2OCc3ccccc3-c3ccccc3C(=O)N([C@@H](C)CO)C[C@H]2C)cc1	-5.8	-1.5	1.4	1.2	-8.5	1.0
Cc1cc(S(=O)(=O)NC(C)C)ccc1OCC(=O)Nc1ccc2c(c1)OCCO2	-1.8	.	3.8	110.5*	0.1	-10.7
Cc1cc2oc(C(=O)N3CCN(Cc4ccccc4)CC3)c(C)c2cc1C	6.5	.	-3.6	.	.	-46.3*
Cc1ccc(/C=N/N2CCN(Cc3ccc(Cl)cc3)CC2)o1	.	-1.0	.	3.6	80.5*	.
COCC#Cc1ccc2c(c1)O[C@@H](CN(C)C(=O)Nc1ccc(OC)cc1)[C@@H](C)CN([C@H](C)CO)S2(=O)=O	-0.2	-3.3	-33.4	-3.6	27.9	-4.6
Cc1ccc(C)c(-c2ccc(=O)n(Cc3c(F)cccc3Cl)n2)c1	0.9	-3.2	2.8	-0.9	2.8	-41.9
CC1Cc2ccccc2N1C(=O)COC(=O)c1cc(Br)ccc1O (stereo not drawn)	0.5	.	2.2	.	2.1	9.6
COc1ccc2nc3cc([N+](=O)[O-])ccc3c(NNc3ccc([N+](=O)[O-])cc3)c2c1	.	.	7.5	-2.3	4.3	-18.5*
C[C@@H]1CCCCO[C@@H](CN(C)C(=O)c2ccccc2)[C@H](C)CN([C@@H](C)CO)C(=O)c2cc(NC(=O)c3ccncc3)ccc2O1	.	.	.	2.3	54.2	-2.2

Screening data from PubChem BioAssay.
